Results on 29 compounds are retold here after ChEMBL document CHEMBL1795206, “Selective non zinc binding inhibitors of MMP13” (Bioorg Med Chem Lett, 2011).

Broadly, the half-life is the time needed for the level to fall by half in the phase considered. By hepatocyte CLint is commonly meant the rate of metabolic loss divided by the concentration. A word on the microsomal CLint: it is the rate of metabolic loss divided by the concentration. In general, clearance refers to the volume of plasma or blood freed of the substance per unit of time.

Series [1] in a line: Chemical stability of the compound assessed as half life at pH 4 to 10. It counts as physicochemical. The settings on record: buffer.
Series [2] can be described thus: Photolytic stability of the compound in phosphate buffer at pH 7 up to 4 hrs by LC-UV-MS analysis. It is filed as physicochemical. The settings on record: pH 7, 4 h.
The nature of series [3]: Half life in rat at 2 mg/kg, iv. It counts as ADME, organism-based. More on the design: dose 2 mg/kg, route intravenous. The note with it: in vivo. The essentials: (§1)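 Rats dosed intravenously at 2 mg/kg, n = 2 animals. Clearance is reported in ml/min/kg, half-life in h and steady-state volume of distribution in l/kg.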
Series [4] is described as follows: Intrinsic clearance in Sprague-Dawley rat hepatocytes measured per 10^6 cells. It is filed as ADME, cell-based, Liver, Hepatocyte.
Series [5] can be described thus: Intrinsic clearance in human liver microsomes. It is filed as ADME, Microsome. In general terms: Liver microsomes are a subcellular fraction often used to study metabolism.
A short description of series [6]: Clearance in rat at 2 mg/kg, iv. It counts as ADME, organism-based. More on the design: dose 2 mg/kg, route intravenous. The settings on record: in vivo. The gist of the method: as §1
Series [7] in a line: Volume of distribution at steady state in rat at 2 mg/kg, iv. The arrangement: dose 2 mg/kg, route intravenous. It is filed as ADME, organism-based. The settings on record: in vivo, read-out: Vdss. The essentials:
as §1

Some results are limits rather than exact numbers.

For `Cc1ccc(Oc2ccc(C(=O)NCc3ccncc3)cc2)cc1`, in series [1], the half-life was more than 41.7 days.

For `O=C(NCc1ccncc1)c1ccc(Oc2ccccc2)cc1`, the half-life in series [1] is more than 41.7 days. The Stability result in series [2] was “Stable”.

As to `O=C(NCc1ccncc1)c1ccc(OCc2ccccc2)cc1`, in series [1], the half-life was more than 41.7 days. Also, the Stability entry in series [2] was “Stable”.

For `O=C(NCc1ccncc1)c1ccc(Oc2ccc(C#C[C@]3(O)CN4CCC3CC4)cc2)cc1`, in series [1], the half-life was more than 41.7 days. Further, in series [2], the Stability result is recorded as “Stable”.

For `Cc1ccc(Oc2ccc(C(=O)NCc3cccnc3)cc2)cc1`, the half-life in series [1] is more than 41.7 days.

For `Cc1ccc(Oc2ccc(C(=O)NCc3ccccc3)cc2)cc1`, the half-life in series [1] was more than 41.7 days.

With `COc1cccc(CNC(=O)c2ccc(Oc3ccc(C)cc3)cc2)c1`, in series [1], the half-life is more than 41.7 days.

For the compound `Cc1ccc(Oc2ccc(C(=O)N(C)Cc3ccncc3)cc2)cc1`, the half-life in series [1] was more than 41.7 days.

On to `Cc1ccc(Oc2ccc(C(=O)NCCc3ccncc3)cc2)cc1`, for which, in series [1], the half-life was more than 41.7 days.

Consider `Cc1ccc(Oc2ccc(C(=O)NCC3CCCCC3)cc2)cc1`, for which the half-life in series [1] was more than 41.7 days.

In the case of `Cc1ccc(Oc2ccc(C(=O)NCCO)cc2)cc1`, the half-life in series [1] was more than 41.7 days.

`Cc1ccc(Oc2ccc(C(=O)NCCCN(C)C)cc2)cc1`: the half-life in series [1] was more than 41.7 days. Moreover, the Stability entry in series [2] is recorded as “Stable”.

Take `CNC(=O)c1ccc(Oc2ccc(C)cc2)cc1`: the half-life in series [1] was more than 41.7 days. The Stability entry in series [2] is on record as “Stable”.

Take `COc1ccc(C(=O)NCc2ccncc2)cc1`: in series [1], the half-life was more than 41.7 days. For the same compound, in series [2], the Stability entry is reported as “Stable”.

With `O=C(NCc1ccncc1)c1ccc(-c2ccccc2)cc1`, the half-life in series [1] is more than 41.7 days. For the same compound, in series [2], the Stability entry is recorded as “Stable”.

As to `O=C(NCc1ccncc1)c1ccc(OCCc2ccccc2)cc1`, the half-life in series [1] was more than 41.7 days. The Stability result in series [2] is reported as “Stable”.

In the case of `O=C(NCc1ccncc1)c1ccc(Oc2ccc([N+](=O)[O-])cc2)cc1`, the half-life in series [1] is more than 41.7 days. For the same compound, the Stability result in series [2] is on record as “Stable”.

Turning to `COc1cc(Oc2ccc(C(=O)NCc3ccncc3)cc2)ccc1[N+](=O)[O-]`, the half-life in series [1] was more than 41.7 days. Besides, the Stability entry in series [2] was “Stable”.

For the compound `N#Cc1ccccc1Oc1ccc(C(=O)NCc2ccncc2)cc1`, the half-life in series [1] is more than 41.7 days. Further, in series [2], the Stability result is reported as “Stable”.

Regarding `CNC(=O)c1ccc(Oc2ccc(C(=O)NCc3ccncc3)cc2)cc1`, the half-life in series [1] is more than 41.7 days. Further, in series [2], the Stability entry is “Stable”.

On to `O=C(NCc1ccncc1)c1ccc(Oc2ccc(/C=C/C3=CN4CCC3CC4)cc2)cc1`, for which the half-life in series [1] was more than 41.7 days. Further, the Stability result in series [2] is on record as “Stable”.

As to `O=C(NCc1ccncc1)c1ccc(Oc2ccc(C#C[C@@]3(O)CN4CCC3CC4)cc2)cc1`, the half-life in series [1] was more than 41.7 days. Further, the Stability result in series [2] is given as “Stable”.

Take `O=C(NCc1ccncn1)c1ccc(Oc2ccc(C#C[C@]3(O)CN4CCC3CC4)cc2)cc1`: the half-life in series [1] is more than 41.7 days; in series [3] it was 0.1 days. Further, the Stability result in series [2] was “Stable”. Besides, the hepatocyte CLint in series [4] was 3 µL/min/1e6 cells. In series [5], this compound gave a microsomal CLint of less than 2 µL/min/mg. In series [6], the clearance is 17 mL/min/kg. In series [7], the Vd was determined as 2.4 L/kg.

For `O=C(NCc1ccncn1)c1ccc(Oc2ccc(C#C[C@@]3(O)CN4CCC3CC4)cc2)cc1`, the half-life in series [1] is more than 41.7 days. The Stability result in series [2] is “Stable”.

Consider `O=C(NCc1ccncn1)c1ccc(Oc2ccc(CCC3(O)CN4CCC3CC4)cc2)cc1` (stereo not given), for which the half-life in series [1] is more than 41.7 days. Besides, the Stability result in series [2] was “Stable”.

For the compound `O=C(NCc1ccncn1)c1ccc(Oc2ccc(/C=C/C3(O)CN4CCC3CC4)cc2)cc1` (stereo not given), in series [1], the half-life is more than 41.7 days. Further, in series [2], the Stability entry was “Stable”.

In the case of `COC1(C#Cc2ccc(Oc3ccc(C(=O)NCc4ccncn4)cc3)cc2)CN2CCC1CC2` (stereo not given), the half-life in series [1] is more than 41.7 days. Moreover, the Stability entry in series [2] is on record as “Stable”.

On to `O=C(NCc1ccncn1)c1ccc(Oc2ccc(/C=C/C3=CN4CCC3CC4)cc2)cc1`, for which the half-life in series [1] is more than 41.7 days. For the same compound, the Stability entry in series [2] is reported as “Stable”.

As to `O=C(NCc1ccncc1)c1ccc(Oc2ccc(C#CC3(O)CN4CCC3CC4)cc2)cc1` (racemic), the half-life in series [1] was more than 41.7 days. Moreover, in series [2], the Stability entry was “Stable”.
